Measurements as given in ChEMBL document CHEMBL4145497, “Discovery of 2-aminothiazolyl berberine derivatives as effectively antibacterial agents toward clinically drug-resistant Gram-negative Acinetobacter baumanii” (Eur J Med Chem, 2018).
In brackets after ≈: the same amount, converted by molar mass. Activity calls are given as the source filed them. No cut-off for these calls is given here.

Experiments:
Acinetobacter baumannii [1] = test: Potentiation of norfloxacin-mediated antibacterial activity against drug-resistant Acinetobacter baumannii assessed as norfloxacin MIC after 18 to 24 hrs by two fold dilution checkerboard method (reference value: 0.8 umol/ml); assay type: functional
Bacillus subtilis = test: Antibacterial activity against Bacillus subtilis ATCC 21216 after 18 to 24 hrs by CLSI two fold serial dilution method; assay type: functional
Pseudomonas aeruginosa [2] = test: Antibacterial activity against Pseudomonas aeruginosa ATCC 27853 after 18 to 24 hrs by CLSI two fold serial dilution method; assay type: functional
Acinetobacter baumannii [3] = test: Synergistic antibacterial activity against drug-resistant Acinetobacter baumannii assessed as FIC index in presence of norfloxacin by two fold dilution checkerboard method; assay type: functional
Micrococcus luteus = test: Antibacterial activity against Micrococcus luteus ATCC 4698 after 18 to 24 hrs by CLSI two fold serial dilution method; assay type: functional
Staphylococcus aureus [4] = test: Potentiation of norfloxacin-mediated antibacterial activity against methicillin-resistant Staphylococcus aureus N315 assessed as norfloxacin MIC after 18 to 24 hrs by two fold dilution checkerboard method (reference value: 0.03 umol/ml); assay type: functional
Aspergillus flavus [5] = test: Antifungal activity against Aspergillus flavus ATCC 204304 by CLSI two fold serial dilution method; assay type: functional
Escherichia coli [6] = test: Antibacterial activity against drug-resistant Escherichia coli after 18 to 24 hrs in presence of norfloxacin by two fold dilution checkerboard method; assay type: functional
Staphylococcus aureus [7] = test: Ratio of MIC for methicillin-resistant Staphylococcus aureus N315 in absence of norfloxacin to MIC for methicillin-resistant Staphylococcus aureus N315 in presence of norfloxacin; assay type: functional
Staphylococcus aureus [8] = test: Antibacterial activity against methicillin-resistant Staphylococcus aureus N315 after 18 to 24 hrs in presence of norfloxacin by two fold dilution checkerboard method; assay type: functional
Klebsiella pneumoniae [9] = test: Synergistic antibacterial activity against drug-resistant Klebsiella pneumoniae assessed as FIC index in presence of norfloxacin by two fold dilution checkerboard method; assay type: functional
[10] = Aqueous solubility of the compound in phosphate buffer at pH 7.4 after 3 hrs by UV detection assay; assay type: physicochemical
In short: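 Water solubility measured at physiological pH, with berberine as the control.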

Staphylococcus aureus [11] = test: Antibacterial activity against Staphylococcus aureus ATCC 25923 after 18 to 24 hrs by CLSI two fold serial dilution method; assay type: functional
Pseudomonas aeruginosa [12] = test: Antibacterial activity against drug-resistant Pseudomonas aeruginosa after 18 to 24 hrs in presence of norfloxacin by two fold dilution checkerboard method; assay type: functional
Acinetobacter baumannii [13] = test: Antibacterial activity against drug-resistant Acinetobacter baumannii after 18 to 24 hrs in presence of norfloxacin by two fold dilution checkerboard method; assay type: functional
DNA [14] = test: Binding affinity to drug-resistant Acinetobacter baumanii DNA assessed as hyperchromic effect up to 2.5 10^-5mol/L by UV-vis spectroscopic analysis; assay type: nucleic-acid assay; settings: Acinetobacter baumannii
In short: (§1)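 Genomic DNA was isolated from drug-resistant A. baumanii by spin-column extraction after proteinase K lysis at 70 °C. DNA concentration was taken from A260 using ε260 = 6600 L·mol−1·cm−1, expressed as phosphate molarity, and purity was checked by A260/A280 and gel. UV-vis spectra were recorded at a fixed DNA concentration of 8.12×10^-4 mol/L with increasing compound.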

Klebsiella pneumoniae [15] = test: Antibacterial activity against drug-resistant Klebsiella pneumoniae after 18 to 24 hrs in presence of norfloxacin by two fold dilution checkerboard method; assay type: functional
Aspergillus flavus [16] = test: Potency index, ratio of fluconazole MIC to compound MIC for antibacterial activity against Aspergillus flavus ATCC 204304; assay type: functional
Enterococcus faecalis [17] = test: Potentiation of norfloxacin-mediated antibacterial activity against drug-resistant Enterococcus faecalis assessed as norfloxacin MIC after 18 to 24 hrs by two fold dilution checkerboard method (reference value: 0.8 umol/ml); assay type: functional
Escherichia coli [18] = test: Potentiation of norfloxacin-mediated antibacterial activity against drug-resistant Escherichia coli assessed as norfloxacin MIC after 18 to 24 hrs by two fold dilution checkerboard method (reference value: 1.6 umol/ml); assay type: functional
Candida albicans = test: Antifungal activity against Candida albicans ATCC 76615 by CLSI two fold serial dilution method; assay type: functional
Staphylococcus aureus [19] = test: Synergistic antibacterial activity against methicillin-resistant Staphylococcus aureus N315 assessed as FIC index in presence of norfloxacin by two fold dilution checkerboard method; assay type: functional
Cyberlindnera jadinii = test: Antifungal activity against Candida utilis ATCC 9950 by CLSI two fold serial dilution method; assay type: functional; settings: Williopsis jadinii
[20] = Cytotoxicity against human LO2 cells assessed as cell viability at 1.5625 to 100 ug/ml after 48 hrs by MTT assay relative to control; assay type: cell-based, L02; settings: read-out: Activity
In short: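 Human hepatocyte LO2 cells exposed to compound across a concentration range for 48 h; viability read by colorimetric MTT assay; standard deviation from three independent experiments.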

Staphylococcus aureus [21] = test: Potentiation of norfloxacin-mediated antibacterial activity against methicillin-resistant Staphylococcus aureus N315 after 18 to 24 hrs by two fold dilution checkerboard method relative to control; assay type: functional
Acinetobacter baumannii [22] = test: Bactericidal activity against drug-resistant Acinetobacter baumannii assessed as reduction in number of viable bacterial load at 8 nmol/ml with in 2 hrs by time kill assay; assay type: functional
Klebsiella pneumoniae [23] = test: Potentiation of norfloxacin-mediated antibacterial activity against drug-resistant Klebsiella pneumoniae assessed as norfloxacin MIC after 18 to 24 hrs by two fold dilution checkerboard method (reference value: 0.8 umol/ml); assay type: functional
Escherichia coli [24] = test: Antibacterial activity against Escherichia coli DH52 after 18 to 24 hrs by CLSI two fold serial dilution method; assay type: functional
Staphylococcus aureus [25] = test: Antibacterial activity against methicillin-resistant Staphylococcus aureus N315 after 18 to 24 hrs by CLSI two fold serial dilution method; assay type: functional
Enterococcus faecalis [26] = test: Antibacterial activity against drug-resistant Enterococcus faecalis after 18 to 24 hrs in presence of norfloxacin by two fold dilution checkerboard method; assay type: functional
DNA [27] = test: Induction of drug-resistant Acinetobacter baumanii DNA cleavage at 50 uM after 6 hrs by ethidium bromide staining based agarose gel electrophoresis method; assay type: nucleic-acid assay; settings: Acinetobacter baumannii
In short: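 Spin-column-isolated genomic DNA from drug-resistant A. baumanii (1.31×10^-6 mol/L) was incubated with compound (50 μM) in 50 mM Tris-HCl/50 mM NaCl, pH 7.4, at 37 °C for 6 h. Agarose gel electrophoresis was run against DNA-alone and DNA-plus-buffer lanes.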

Enterococcus faecalis [28] = test: Additive antibacterial activity against drug-resistant Enterococcus faecalis assessed as FIC index in presence of norfloxacin by two fold dilution checkerboard method; assay type: functional
DNA [29] = test: Binding affinity to drug-resistant Acinetobacter baumanii DNA by UV-vis spectroscopic analysis; assay type: nucleic-acid assay; settings: Acinetobacter baumannii; in short: as §1
Saccharomyces cerevisiae = test: Antifungal activity against Saccharomyces cerevisiae ATCC 9763 by CLSI two fold serial dilution method; assay type: functional
Pichia norvegensis = test: Antifungal activity against Candida mycoderma ATCC 96918 by CLSI two fold serial dilution method; assay type: functional
Pseudomonas aeruginosa [30] = test: Potentiation of norfloxacin-mediated antibacterial activity against drug-resistant Pseudomonas aeruginosa assessed as norfloxacin MIC after 18 to 24 hrs by two fold dilution checkerboard method (reference value: 1.6 umol/ml); assay type: functional
Acinetobacter baumannii [31] = test: Induction of membrane permeabilization in drug-resistant Acinetobacter baumannii at 0.024 umol/ml incubated for 1 hr measured up to 120 mins by propidium iodide staining-based fluorescence spectra analysis; assay type: functional, organism-based
DNA [32] = test: Inhibition of neutral red binding to drug-resistant Acinetobacter baumanii DNA up to 2.5 10^-5mol/L by UV-vis spectroscopic analysis; assay type: nucleic-acid assay; settings: Acinetobacter baumannii
In short: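 Neutral red competition with genomic DNA from drug-resistant A. baumanii, extracted by spin column after proteinase K lysis. UV-vis absorbance near 460 nm was followed as compound concentration increased in the neutral red–DNA system.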

Escherichia coli [33] = test: Synergistic antibacterial activity against drug-resistant Escherichia coli assessed as FIC index in presence of norfloxacin by two fold dilution checkerboard method; assay type: functional
Pseudomonas aeruginosa [34] = test: Synergistic antibacterial activity against drug-resistant Pseudomonas aeruginosa assessed as FIC index in presence of norfloxacin by two fold dilution checkerboard method; assay type: functional
Acinetobacter baumannii [35] = test: Antibacterial activity against drug-resistant Acinetobacter baumannii at 0.7 ug/ml measured 12 hrs post 10 serial passages; assay type: functional, organism-based
Candida parapsilosis = test: Antifungal activity against Candida parapsilosis ATCC 22019 by CLSI two fold serial dilution method; assay type: functional; settings: Lodderomyces parapsilosis
Klebsiella pneumoniae [36] = test: Antibacterial activity against drug-resistant Klebsiella pneumoniae after 18 to 24 hrs by CLSI two fold serial dilution method; assay type: functional
Escherichia coli [37] = test: Antibacterial activity against drug-resistant Escherichia coli after 18 to 24 hrs by CLSI two fold serial dilution method; assay type: functional
Enterococcus faecalis [38] = test: Antibacterial activity against drug-resistant Enterococcus faecalis after 18 to 24 hrs by CLSI two fold serial dilution method; assay type: functional
[39] = Oral bioavailability in ICR mouse at 10.4 to 83.2 mg/kg after 60 mins by HPLC method; assay type: ADME, organism-based; settings: in vivo
Acinetobacter baumannii [40] = test: Antibacterial activity against drug-resistant Acinetobacter baumannii after 18 to 24 hrs by CLSI two fold serial dilution method; assay type: functional
Pseudomonas aeruginosa [41] = test: Antibacterial activity against drug-resistant Pseudomonas aeruginosa after 18 to 24 hrs by CLSI two fold serial dilution method; assay type: functional

SMILES: CCCCCCOc1c(OC)cc(/C=N/Nc2nccs2)c2c1CN1CCc3cc4c(cc3C1C2)OCO4 (stereo not given)
- MIC (Acinetobacter baumannii [1]): 50 µM
- MIC (Bacillus subtilis): 120 µM (≈ 64.2 µg/mL)
- MIC (Pseudomonas aeruginosa [2]): 60 µM (≈ 32.1 µg/mL)
- fractional inhibitory concentration index (FICI) (Acinetobacter baumannii [3]): 0.31
- MIC (Micrococcus luteus): 60 µM (≈ 32.1 µg/mL)
- MIC (Staphylococcus aureus [4]): 6 µM
- MIC (Aspergillus flavus [5]): 60 µM (≈ 32.1 µg/mL)
- MIC (Escherichia coli [6]): 30 µM
- Ratio (Staphylococcus aureus [7]): 4
- MIC (Staphylococcus aureus [8]): 7 µM
- fractional inhibitory concentration index (FICI) (Klebsiella pneumoniae [9]): 0.38
- solubility at 3 h [10]: 1420 µg/mL (≈ 2660 µM)
- MIC (Staphylococcus aureus [11]): 30 µM (≈ 16 µg/mL)
- MIC (Pseudomonas aeruginosa [12]): 25 µM
- MIC (Acinetobacter baumannii [13]): 0.5 µM
- Activity (DNA [14]): Active
- MIC (Klebsiella pneumoniae [15]): 30 µM
- Ratio (Aspergillus flavus [16]): 14
- MIC (Enterococcus faecalis [17]): 50 µM
- MIC (Escherichia coli [18]): 100 µM
- MIC (Candida albicans): 30 µM (≈ 16 µg/mL)
- fractional inhibitory concentration index (FICI) (Staphylococcus aureus [19]): 0.5
- MIC (Cyberlindnera jadinii): 120 µM (≈ 64.2 µg/mL)
- viability at 48 h [20]: > 70.7%
- fold change (FC) (Staphylococcus aureus [21]): 4
- Activity (Acinetobacter baumannii [22]): >3 deltalog10CFU/ml
- MIC (Klebsiella pneumoniae [23]): 100 µM
- MIC (Escherichia coli [24]): 60 µM (≈ 32.1 µg/mL)
- MIC (Staphylococcus aureus [25]): 7 to 30 µM (≈ 3.74 to 16 µg/mL)
- MIC (Enterococcus faecalis [26]): 15 µM
- Activity (DNA [27]): Active
- fractional inhibitory concentration index (FICI) (Enterococcus faecalis [28]): 0.56
- K (DNA [29]): 2.54 ×10³ L/mol
- MIC (Saccharomyces cerevisiae): 60 µM (≈ 32.1 µg/mL)
- MIC (Pichia norvegensis): 30 µM (≈ 16 µg/mL)
- MIC (Pseudomonas aeruginosa [30]): 50 µM
- Activity (Acinetobacter baumannii [31]): Active
- inhibition (DNA [32]): Active
- fractional inhibitory concentration index (FICI) (Escherichia coli [33]): 0.31
- fractional inhibitory concentration index (FICI) (Pseudomonas aeruginosa [34]): 0.45
- Activity (Acinetobacter baumannii [35]): Active
- MIC (Candida parapsilosis): 4 µM (≈ 2.14 µg/mL)

SMILES: COc1ccc2cc3[n+](cc2c1OC)CCc1cc2c(cc1-3)OCO2 [BERBERINE]
- MIC (Bacillus subtilis): 690 to 1380 µM
- MIC (Klebsiella pneumoniae [36]): 1380 µM
- MIC (Pseudomonas aeruginosa [2]): 690 µM
- MIC (Micrococcus luteus): 690 to 1380 µM
- MIC (Escherichia coli [37]): 1380 µM
- solubility at 3 h [10]: 86 µg/mL
- MIC (Staphylococcus aureus [11]): 340 µM
- MIC (Enterococcus faecalis [38]): 1380 µM
- MIC (Escherichia coli [24]): 690 to 1380 µM
- MIC (Staphylococcus aureus [25]): 1380 µM
- bioavailability [39]: < 1%
- MIC (Acinetobacter baumannii [40]): 1380 µM
- MIC (Pseudomonas aeruginosa [41]): 1380 µM
